Source: ChEMBL document CHEMBL3865837, “Chemical Constituents of the Rhizomes of Bletilla formosana and Their Potential Anti-inflammatory Activity” (J Nat Prod, 2016)

How the values were obtained:
[1] = Antiinflammatory activity in human neutrophils assessed as inhibition of FMLP/cytochalasin B-induced superoxide anion generation by measuring superoxide dismutase-inhibitable reduction of ferricytochrome c preincubated for 5 mins followed by FMLP/cytochalasin B-induction by spectrophotometric analysis; format: functional, cell-based; conditions: Neutrophil
Method in brief: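 Neutrophils isolated from healthy donor venous blood (20−30 years old) by dextran sedimentation, Ficoll Hypaque centrifugation and hypotonic erythrocyte lysis, kept at 4 °C in Ca2+-free HBSS pH 7.4. Cells (6 × 10^5 cells/mL) with 0.5 mg/mL ferricytochrome c and 1 mM Ca2+, 37 °C 2 min; compound or 0.1% DMSO 5 min; CB 1 μg/mL 3 min; FMLP 100 nM. A550 followed continuously, ±SOD 100 U/mL; IC50, mean ± SEM, n = 3 or 4.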

[2] = Antiinflammatory activity in human neutrophils assessed as inhibition of fMLP/CB-induced elastase release using MeO-Suc-Ala-Ala-Pro-Val-p-nitroanilide as elastase substrate preincubated for 5 mins followed by fMLP/CB-induction; format: functional, cell-based; conditions: Neutrophil
Method in brief: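 Donor neutrophils (dextran/Ficoll/hypotonic lysis, held at 4 °C in Ca2+-free HBSS pH 7.4) at 6 × 10^5 cells/mL, equilibrated with 100 μM MeO-Suc-Ala-Ala-Pro-Val-p-nitroanilide at 37 °C for 2 min. Compound or 0.1% DMSO vehicle added for 5 min, then activated with FMLP 100 nM plus CB 0.5 μg/mL. A405 read continuously. IC50 given as mean ± SEM, n = 3 or 4.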

IC50 [1] [nM] | IC50 [2] [nM] | SMILES
1900 | 1700 | COc1cc2c(ccc3c(-c4c(O)cc(OC)c5c4ccc4cc(O)ccc45)c(O)cc(OC)c32)cc1O
1100 | 1800 | COc1c(Cc2ccc(O)cc2)c(O)c(Cc2ccc(O)cc2)c2c1-c1ccc(O)cc1CC2
200 | 2000 | COc1c(Cc2ccc(O)cc2)c(O)cc2c1-c1ccc(O)cc1CC2
200 | 2000 | COc1cc(O)c(Cc2ccc(O)cc2)c2c1-c1ccc(O)cc1CC2
6500 | > 10000 | COc1cccc(CCc2cc(O)cc(OC)c2)c1
4900 | > 10000 | COc1cc(CCc2cccc(O)c2)cc(O)c1-c1c(O)cc(OC)c2c1CCc1cc(O)ccc1-2
3600 | 2200 | COc1cc(O)c(Cc2ccc(O)cc2)c(CCc2cccc(O)c2)c1
2100 | 3200 | COc1cc(O)cc(CCc2ccc(O)c(OC)c2)c1 [GIGANTOL]
900 | 4700 | COc1cc(O)cc(CCc2cccc(O)c2)c1 [BATATASIN III]
6300 | 4200 | COc1cccc(CCc2c(Cc3ccc(O)cc3)c(O)cc(OC)c2Cc2ccc(O)cc2)c1
700 | 700 | COc1cc(O)c(Cc2ccc(O)cc2)c(CCc2cccc(O)c2)c1Cc1ccc(O)cc1
200 | 400 | COc1cc(O)c(-c2c(O)c(Cc3ccc(O)cc3)c3c(c2OC)-c2ccc(O)cc2CC3)c2c1-c1ccc(O)cc1CC2
1800 | 1400 | COc1cc(O)c(-c2c(O)cc3c(c2OC)-c2ccc(O)cc2CC3)c2c1-c1ccc(O)cc1CC2
400 | 600 | COc1cc(O)cc(CCc2cccc(O)c2)c1-c1c(OC)cc(O)c2c1CCc1cc(O)ccc1-2
2200 | 900 | COc1cc(CCc2cccc(O)c2)cc(O)c1Cc1ccc(O)cc1
4200 | 1200 | COc1cc(O)cc2c1-c1cc(-c3c(O)cc(OC)c4c3ccc3cc(O)ccc34)c(O)cc1CC2
1700 | 2800 | COc1cc(O)cc(CCc2cccc(O)c2)c1Cc1ccc(O)cc1
1600 | 1900 | COc1c(O)c(Cc2ccc(O)cc2)c2ccc3cc(O)ccc3c2c1OC
1100 | 1100 | COc1cc(CCc2cccc(O)c2)c(Cc2ccc(O)cc2)c(O)c1Cc1ccc(O)cc1

Continued, compound first:

SMILES | IC50 [1] [nM] | IC50 [2] [nM]
CC[C@@H](CC[C@@H](C)[C@H]1CC[C@H]2[C@@H]3CC=C4C[C@@H](O[C@@H]5O[C@H](CO)[C@@H](O)[C@H](O)[C@H]5O)CC[C@]4(C)[C@H]3CC[C@]12C)C(C)C | > 10000 | > 10000
COc1cc2c(ccc3c(-c4c(O)cc(OC)c5c4ccc4cc(O)c(OC)cc45)c(O)cc(OC)c32)cc1O | 1500 | 300
COc1cc(O)c(-c2c(O)cc(OC)c3c2ccc2cc(O)ccc23)c2ccc3cc(O)ccc3c12 [CIRRHOPETALANTHIN] | 1400 | 600
COC1=CC(=O)C2=C(CCc3cc(O)ccc32)C1=O | > 10000 | > 10000
COc1cc2c(ccc3cc(O)c(OC)c(OC)c32)cc1O | 2000 | 2100
COc1c(O)c(-c2c(O)c(OC)c(OC)c3c2CCc2cc(O)ccc2-3)c2c(c1OC)-c1ccc(O)cc1CC2 | 2500 | > 10000
COc1cc2ccc3cc(O)ccc3c2c(OC)c1O | 2600 | 4900
CC(C)C[C@@](O)(CC(=O)OCc1ccc(O[C@@H]2O[C@H](CO)[C@@H](O)[C@H](O)[C@H]2O)cc1)C(=O)OCc1ccc(O[C@@H]2O[C@H](CO)[C@@H](O)[C@H](O)[C@H]2O)cc1 | > 10000 | > 10000
COc1cc(O)cc2c1-c1cc(-c3c(O)cc(OC)c4c3CCc3cc(O)ccc3-4)c(O)cc1CC2 | 1500 | 500
COc1cc(O)c(Cc2ccc(O)cc2)c2ccc3cc(O)ccc3c12 | 500 | 900
COc1c(O)cc2ccc3c(Cc4ccc(O)cc4)c(O)ccc3c2c1OC | 1400 | 1300
COc1c(O)cc2ccc3cc(O)ccc3c2c1OC [NUDOL] | 1700 | > 10000
COc1cc2ccc3c(-c4c(O)cc(OC)c5c4ccc4cc(O)c(OC)cc45)c(O)cc(OC)c3c2cc1O | 2800 | 1600
CC[C@H](Nc1ncnc2[nH]cnc12)c1nc2cccc(F)c2c(=O)n1-c1ccccc1 [IDELALISIB] | 100 | 300
COc1cc2c(cc1O)CCc1c(-c3c(O)cc(OC)c4c3CCc3cc(O)ccc3-4)c(O)cc(OC)c1-2 | 2400 | 700
CCOCc1ccc(O)cc1 | > 10000 | > 10000
COc1cc2c(cc1O)CCc1cc(O)c(OC)c(OC)c1-2 | 200 | 5700
COc1cc(O)cc(CCc2ccccc2)c1 | 6500 | > 10000
COc1cc(O)cc2c1-c1ccc(O)cc1CC2 | 400 | > 10000
COc1c(O)cc2c(c1OC)-c1ccc(O)cc1CC2 [ERIANTHRIDIN] | 300 | 2000
O=Cc1ccc(O)cc1 [4-HYDROXYBENZALDEHYDE] | > 10000 | 3300
COc1cc(O)c(-c2c(O)cc(OC)c3c2ccc2cc(O)ccc23)c2c1-c1ccc(O)cc1CC2 [CIRRHOPETALANTHRIN] | 900 | 600
